According to ChEMBL document CHEMBL4033714, “Discovery of BI 135585, an in vivo efficacious oxazinanone-based 11β hydroxysteroid dehydrogenase type 1 inhibitor” (Bioorg Med Chem, 2017):
Values after ≈ are worked out from the molar mass of the structure shown.

What was measured:
[1] = system: Cynomolgus monkey; test: In-vivo inhibition of 11beta-HSD1 in cynomolgus monkey abdominal subcutaneous adipose tissue assessed as reduction in cortisol level at 1 mg/kg, po using [2H]-cortisone as substrate after 22 hrs by HPLC analysis relative to control; type: functional; conditions: Macaca fascicularis
How it was run: (§1)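 Cynomolgus monkeys were dosed orally. Perirenal and abdominal subcutaneous adipose tissue was then taken, and cortisone-to-cortisol conversion was measured ex vivo. Reduction in cortisol is expressed relative to vehicle-treated animals.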

[2] = Mean residence time in iv dosed cynomolgus monkey; type: ADME, organism-based, Macaca fascicularis; conditions: in vivo
[3] = Half life in rat liver microsomes; type: ADME, microsome
[4] = target: CYP3A4 (Homo sapiens, UniProt P08684); test: Inhibition of recombinant CYP3A4 (unknown origin); type: ADME; conditions: recombinant CYP3A4
[5] = target: T1, Nuclear receptor subfamily 1 group I member 2 (Homo sapiens, UniProt O75469); test: Inhibition of PXR (unknown origin); type: ADME
T1 sequence (O75469 whole entry): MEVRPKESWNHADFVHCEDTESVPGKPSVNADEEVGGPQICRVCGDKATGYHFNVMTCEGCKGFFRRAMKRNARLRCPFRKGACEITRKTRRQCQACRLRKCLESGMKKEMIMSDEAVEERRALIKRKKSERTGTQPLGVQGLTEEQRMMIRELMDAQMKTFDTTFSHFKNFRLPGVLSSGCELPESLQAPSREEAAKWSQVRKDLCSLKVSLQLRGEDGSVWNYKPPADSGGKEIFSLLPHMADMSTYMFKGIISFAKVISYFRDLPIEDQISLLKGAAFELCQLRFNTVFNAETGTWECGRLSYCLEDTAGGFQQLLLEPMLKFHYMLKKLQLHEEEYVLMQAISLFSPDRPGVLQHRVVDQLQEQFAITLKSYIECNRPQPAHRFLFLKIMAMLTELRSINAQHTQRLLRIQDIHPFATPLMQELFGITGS

[6] = target: hERG (Homo sapiens, UniProt Q12809); test: Inhibition of human ERG at 10 uM by patch clamp assay relative to control
[7] = Partition coefficient, log P of the compound; type: physicochemical; conditions: octanol/water
[8] = target: T2, 17-beta-hydroxysteroid dehydrogenase type 1 (Homo sapiens, UniProt P14061); test: Inhibition of 17beta-HSD1 (unknown origin)
T2 sequence (P14061 whole entry): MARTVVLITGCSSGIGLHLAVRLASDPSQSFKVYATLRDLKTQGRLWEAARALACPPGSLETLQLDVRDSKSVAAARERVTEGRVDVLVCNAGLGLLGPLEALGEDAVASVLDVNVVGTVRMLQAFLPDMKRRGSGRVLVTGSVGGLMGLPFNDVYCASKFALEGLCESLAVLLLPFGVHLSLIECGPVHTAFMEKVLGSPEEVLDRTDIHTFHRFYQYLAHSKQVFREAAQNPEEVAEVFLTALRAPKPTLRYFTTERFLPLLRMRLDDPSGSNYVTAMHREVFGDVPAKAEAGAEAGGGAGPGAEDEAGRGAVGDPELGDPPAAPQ

[9] = Oral bioavailability in cynomolgus monkey; type: ADME, organism-based, Macaca fascicularis; conditions: in vivo
[10] = Half life in cynomolgus monkey liver microsomes; type: ADME, Macaca fascicularis, microsome
[11] = Volume of distribution at steady state in iv dosed cynomolgus monkey; type: ADME, organism-based, Macaca fascicularis; conditions: in vivo, read-out: Vdss
[12] = target: Voltage-gated inwardly rectifying potassium channel KCNH2 (Homo sapiens, UniProt Q12809); test: Inhibition of human ERG
[13] = target: T3, 11-beta-hydroxysteroid dehydrogenase type 2 (Homo sapiens, UniProt P80365); test: Inhibition of 11beta-HSD2 (unknown origin)
T3 sequence (P80365 whole entry): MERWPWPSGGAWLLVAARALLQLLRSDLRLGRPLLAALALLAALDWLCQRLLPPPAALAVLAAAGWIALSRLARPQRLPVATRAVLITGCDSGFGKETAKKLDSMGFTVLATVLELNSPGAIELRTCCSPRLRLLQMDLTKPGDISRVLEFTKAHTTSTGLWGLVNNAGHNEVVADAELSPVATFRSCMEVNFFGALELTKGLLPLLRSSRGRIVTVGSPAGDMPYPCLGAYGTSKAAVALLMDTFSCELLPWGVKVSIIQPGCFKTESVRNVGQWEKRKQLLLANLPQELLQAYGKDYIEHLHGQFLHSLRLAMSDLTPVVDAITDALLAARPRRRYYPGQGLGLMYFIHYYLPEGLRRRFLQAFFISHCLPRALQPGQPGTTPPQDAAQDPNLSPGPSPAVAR

[14] = target: Cytochrome P450 2D6 (Homo sapiens, UniProt P10635); test: Inhibition of CYP2D6 (unknown origin); type: ADME
[15] = system: Cynomolgus monkey; test: In-vivo inhibition of 11beta-HSD1 in cynomolgus monkey perirenal adipose tissue assessed as reduction in cortisol level at 1 mg/kg, po using [2H]-cortisone as substrate after 22 hrs by HPLC analysis relative to control; type: functional; conditions: Macaca fascicularis; how it was run: as §1
[16] = Clearance in iv dosed cynomolgus monkey; type: ADME, organism-based, Macaca fascicularis; conditions: in vivo
[17] = system: Cynomolgus monkey; test: Dose normalized AUC in iv dosed cynomolgus monkey; type: ADME, organism-based, Macaca fascicularis; conditions: in vivo
[18] = Mean residence time in po dosed cynomolgus monkey; type: ADME, organism-based, Macaca fascicularis; conditions: in vivo
[19] = Aqueous solubility of the compound; type: physicochemical; conditions: aqueous medium; read-out: solubility
How it was run: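 Solubility measured in water, with each compound tested as amorphous material.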

[20] = Half life in human liver microsomes; type: ADME, microsome
[21] = Protein binding in human plasma; type: ADME, cell-free; conditions: read-out: PPB (converted)
[22] = target: T4, 3 beta-hydroxysteroid dehydrogenase/Delta 5-->4-isomerase type 2 (Homo sapiens, UniProt P26439); test: Inhibition of 3beta-HSD2 (unknown origin)
T4 sequence (P26439 whole entry): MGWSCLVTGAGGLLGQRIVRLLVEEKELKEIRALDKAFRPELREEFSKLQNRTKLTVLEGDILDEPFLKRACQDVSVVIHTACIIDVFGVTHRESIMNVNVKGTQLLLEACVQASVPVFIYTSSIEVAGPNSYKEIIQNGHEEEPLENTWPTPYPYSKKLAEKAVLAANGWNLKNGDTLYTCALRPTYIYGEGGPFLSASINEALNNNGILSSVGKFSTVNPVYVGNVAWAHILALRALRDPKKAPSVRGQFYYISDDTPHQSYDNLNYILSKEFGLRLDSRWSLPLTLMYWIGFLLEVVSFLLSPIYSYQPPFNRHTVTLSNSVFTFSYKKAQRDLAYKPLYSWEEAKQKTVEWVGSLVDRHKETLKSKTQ

[23] = system: Cynomolgus monkey; test: In-vivo inhibition of 11beta-HSD1 in cynomolgus monkey perirenal adipose tissue assessed as reduction in cortisol level at 3 mg/kg, po using [2H]-cortisone as substrate after 22 hrs by HPLC analysis relative to control; type: functional; conditions: Macaca fascicularis; how it was run: as §1
[24] = system: Cynomolgus monkey; test: In-vivo inhibition of 11beta-HSD1 in cynomolgus monkey abdominal subcutaneous adipose tissue assessed as reduction in cortisol level at 3 mg/kg, po using [2H]-cortisone as substrate after 22 hrs by HPLC analysis relative to control; type: functional; conditions: Macaca fascicularis; how it was run: as §1
[25] = target: CYP2C9 (Homo sapiens, UniProt P11712); test: Inhibition of CYP2C9 (unknown origin); type: ADME
CYP2C9, sequence (P11712 whole entry): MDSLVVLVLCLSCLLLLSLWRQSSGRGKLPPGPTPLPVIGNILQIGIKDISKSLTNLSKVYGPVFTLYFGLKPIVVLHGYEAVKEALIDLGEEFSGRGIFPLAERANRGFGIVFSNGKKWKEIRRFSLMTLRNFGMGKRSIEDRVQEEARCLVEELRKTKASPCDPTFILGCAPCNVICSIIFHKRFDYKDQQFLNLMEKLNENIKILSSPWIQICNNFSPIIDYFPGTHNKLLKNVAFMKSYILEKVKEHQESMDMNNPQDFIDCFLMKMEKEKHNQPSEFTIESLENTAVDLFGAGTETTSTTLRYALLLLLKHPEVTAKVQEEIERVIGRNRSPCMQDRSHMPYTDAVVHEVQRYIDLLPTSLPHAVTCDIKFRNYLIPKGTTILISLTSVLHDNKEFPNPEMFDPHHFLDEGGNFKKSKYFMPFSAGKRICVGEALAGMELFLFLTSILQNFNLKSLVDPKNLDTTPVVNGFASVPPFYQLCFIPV

Cytochrome P450 2D6, sequence (P10635 whole entry): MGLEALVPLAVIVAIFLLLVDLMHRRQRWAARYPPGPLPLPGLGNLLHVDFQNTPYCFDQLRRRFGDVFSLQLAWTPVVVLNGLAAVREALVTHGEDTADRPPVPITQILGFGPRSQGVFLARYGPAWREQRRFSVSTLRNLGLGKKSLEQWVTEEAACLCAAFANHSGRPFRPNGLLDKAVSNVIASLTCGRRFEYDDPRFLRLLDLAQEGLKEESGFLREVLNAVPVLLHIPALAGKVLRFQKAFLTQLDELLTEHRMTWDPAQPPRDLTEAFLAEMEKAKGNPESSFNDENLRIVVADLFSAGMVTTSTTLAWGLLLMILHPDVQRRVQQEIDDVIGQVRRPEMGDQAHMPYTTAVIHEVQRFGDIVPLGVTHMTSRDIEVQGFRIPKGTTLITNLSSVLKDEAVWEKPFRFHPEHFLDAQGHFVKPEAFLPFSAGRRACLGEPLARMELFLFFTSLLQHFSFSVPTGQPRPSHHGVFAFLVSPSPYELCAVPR
CYP3A4, sequence (P08684 whole entry): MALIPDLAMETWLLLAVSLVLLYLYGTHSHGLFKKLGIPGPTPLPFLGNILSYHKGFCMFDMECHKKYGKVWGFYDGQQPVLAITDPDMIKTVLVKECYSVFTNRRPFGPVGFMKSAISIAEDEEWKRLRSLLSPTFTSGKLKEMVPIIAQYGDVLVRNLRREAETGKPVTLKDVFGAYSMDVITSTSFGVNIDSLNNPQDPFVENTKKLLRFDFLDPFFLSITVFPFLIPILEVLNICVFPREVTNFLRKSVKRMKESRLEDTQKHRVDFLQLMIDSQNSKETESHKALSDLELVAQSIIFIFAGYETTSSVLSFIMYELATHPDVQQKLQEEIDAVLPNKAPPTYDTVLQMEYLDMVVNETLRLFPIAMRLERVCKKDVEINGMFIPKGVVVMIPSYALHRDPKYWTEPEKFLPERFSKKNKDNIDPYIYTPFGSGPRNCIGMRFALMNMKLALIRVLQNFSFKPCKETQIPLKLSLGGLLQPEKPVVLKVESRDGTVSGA
Voltage-gated inwardly rectifying potassium channel KCNH2, sequence (Q12809 whole entry): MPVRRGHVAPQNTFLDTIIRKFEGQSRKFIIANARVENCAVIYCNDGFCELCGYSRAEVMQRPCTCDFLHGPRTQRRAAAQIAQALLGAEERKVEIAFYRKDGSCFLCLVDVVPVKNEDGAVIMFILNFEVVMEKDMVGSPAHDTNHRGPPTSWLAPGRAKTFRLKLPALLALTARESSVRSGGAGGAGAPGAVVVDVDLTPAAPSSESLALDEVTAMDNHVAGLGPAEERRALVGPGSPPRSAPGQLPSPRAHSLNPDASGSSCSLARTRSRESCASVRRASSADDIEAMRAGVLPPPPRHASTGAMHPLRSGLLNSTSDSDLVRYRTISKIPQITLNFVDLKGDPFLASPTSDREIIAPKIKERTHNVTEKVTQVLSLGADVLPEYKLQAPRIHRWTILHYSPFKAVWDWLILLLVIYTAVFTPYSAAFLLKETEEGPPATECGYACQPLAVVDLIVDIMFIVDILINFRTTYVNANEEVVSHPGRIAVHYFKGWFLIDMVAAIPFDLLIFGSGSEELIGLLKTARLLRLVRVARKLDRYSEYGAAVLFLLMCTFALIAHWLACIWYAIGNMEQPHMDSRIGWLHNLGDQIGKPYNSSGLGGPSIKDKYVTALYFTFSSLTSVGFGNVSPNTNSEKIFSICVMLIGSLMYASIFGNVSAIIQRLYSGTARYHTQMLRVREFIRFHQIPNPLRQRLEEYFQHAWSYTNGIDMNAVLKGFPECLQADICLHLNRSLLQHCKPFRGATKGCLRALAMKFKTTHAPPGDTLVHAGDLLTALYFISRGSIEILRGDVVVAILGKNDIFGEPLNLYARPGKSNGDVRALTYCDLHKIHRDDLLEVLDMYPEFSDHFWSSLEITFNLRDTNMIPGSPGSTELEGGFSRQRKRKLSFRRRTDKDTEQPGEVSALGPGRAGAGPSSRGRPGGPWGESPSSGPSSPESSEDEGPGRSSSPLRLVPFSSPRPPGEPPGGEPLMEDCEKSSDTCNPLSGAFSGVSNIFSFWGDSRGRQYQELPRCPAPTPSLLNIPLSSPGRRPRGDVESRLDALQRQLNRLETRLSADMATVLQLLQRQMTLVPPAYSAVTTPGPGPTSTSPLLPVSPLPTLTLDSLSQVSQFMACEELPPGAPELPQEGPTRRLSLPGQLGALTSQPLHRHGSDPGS
hERG, sequence (Q12809 whole entry): as above

MRT [2]: 5.5 h
half-life [3]: > 1.5 h
IC50 [4]: > 50 µM
EC50 [5]: > 10 µM
logP [7]: 2.6
IC50 [8]: > 10 µM
bioavailability [9]: 54%
half-life [10]: > 1.5 h
Vd [11]: 2.5 L/kg
IC50 [13]: > 10 µM
IC50 [14]: > 50 µM
clearance [16]: 0.45 L/h/kg
AUC/dose [17]: 2500 nM·h
MRT [18]: 8.7 h
solubility [19]: 0.22 mg/mL (≈ 478 µM)
half-life [20]: > 1.5 h
fraction unbound [21]: 0.084
IC50 [22]: > 10 µM
IC50 [25]: > 50 µM
SMILES: C[C@@H](c1ccc(-c2ccn(C)c(=O)c2)cc1)N1CC[C@](CC(C)(C)O)(c2ccccc2)OC1=O
inhibition in vivo at 1 mg/kg [1]: 67%
inhibition at 10 µM [6]: < 10%
IC50 [12]: > 100 µM
inhibition in vivo at 1 mg/kg [15]: 67%
inhibition in vivo at 3 mg/kg [23]: 90%
inhibition in vivo at 3 mg/kg [24]: 95%
